Experimental data pooled from the literature.
Target: Calcium/calmodulin-dependent protein kinase type 1 (CAMK1, Homo sapiens, UniProt Q14012)

| Compound | assay | conditions | endpoint | result |
| --- | --- | --- | --- | --- |
| CS(=O)(=O)N1CCCC(NC(=O)[C@H](CCC2CCCCC2)NC(=O)c2ccc(CNc3ncnc4c3nnn4-c3ccccc3)cc2)C1 (some centres unmarked) | cell-free assay, competition with immobilised ligand | 0.1 µM | remaining binding | 96% |
| COc1cc(Nc2cnc(C#N)c(O[C@H](C)CN(C)C)n2)ncc1-c1cnn(C)c1 | enzyme activity, inhibitor, radiometric | 10 µM | remaining activity | 95% |
| Cc1ccc(Nc2nccc(N(C)c3ccc4c(C)n(C)nc4c3)n2)cc1S(N)(=O)=O | enzyme activity, inhibitor | 0.3 µM | inhibition | 13% |
| COc1cccc2c(NCc3ccccc3)nc(-n3c(N)nc4ccccc43)nc12 | target engagement in cells, inhibitor, chemoproteomics | 20 mM | inhibition | -2.1% |
| COc1cc(/C=C/C(=O)CC(=O)/C=C/c2ccc(O)c(OC)c2)ccc1O | enzyme activity, inhibitor | 1 µM | activity vs control | 86% |
| O=C1Nc2ccc(Cl)cc2C1=Cc1cc(Cl)c(O)c(Cl)c1 | cell-free assay | 0.5 µM | remaining signal | 94.9% |
| Cc1noc([C@H]2C[C@@H](c3ccc(C(F)(F)F)cc3)CN(C(=O)N3CCS(=O)(=O)C3)C2)n1 | cell-free assay, competition with immobilised ligand | 1 µM | remaining binding | 100% |
| CC(C)(C)C(=O)c1sc(NC2CCCCC2)nc1N | enzyme activity, inhibitor | 10 µM | remaining activity | 109% |
| COc1cc(-c2cc(-c3ccc(N4CCNCC4)cc3)cnc2C)cc(OC)c1OC | enzyme activity, inhibitor | 0.1 µM | inhibition | 1% |
| CN(C)C(=O)Cn1cc(-c2nc([C@@](C)(c3ccc(-c4cnc(N)nc4)cc3)C3CC3)no2)cn1 | cell-free assay, competition with immobilised ligand | 1 µM | remaining binding | 100% |
| CCCS(=O)(=O)Nc1ccc(F)c(C(=O)c2c[nH]c3ncc(-c4ccc(Cl)cc4)cc23)c1F | enzyme activity, inhibitor | 1 µM | inhibition | < 10% |
| Cc1nc(N2CC[C@@H](O)C2)ncc1-c1cc(C(F)(F)F)cc2[nH]ncc12 | cell-free assay, competition with immobilised ligand | 1 µM | remaining binding | 100% |
| CC(C)(O)[C@H]1CC[C@H](Nc2ccc3ncc(-c4cccc(C(F)(F)F)c4)n3n2)CC1 | enzyme activity, inhibitor | 1 µM | remaining activity | 100% |
| Oc1cccc(-c2nc(N3CCOCC3)c3oc4ncccc4c3n2)c1 | enzyme activity, inhibitor | 10 µM | remaining activity | 99% |
| CC/C(=N\NC(=O)NCc1cccc(O)c1)c1ccc(O)c(C)c1O | enzyme activity, inhibitor | 0.1 µM | inhibition | -2.3% |
| CS(=O)(=O)c1cc(C2(NC(=O)c3cncc4c3cnn4-c3ccc(F)cc3)CC2)ccn1 | cell-free assay, competition with immobilised ligand | 1 µM | remaining binding | 65% |
| O=C(Nc1cnn(-c2csc(C(=O)NC3COC3)c2)c1)Nc1ccccc1Cl | enzyme activity, inhibitor | 5 µM | remaining activity | 87.1% |
| CCc1ccccc1C(=O)Nc1n[nH]c2c(C)c(F)c(C3C(C#N)=C(C)N(C)C(C)=C3C#N)cc12 | cell-free assay, competition with immobilised ligand | 1 µM | remaining binding | 76% |
| CNC(=O)c1cc(Oc2ccc(NC(=O)Nc3ccc(Cl)c(C(F)(F)F)c3)cc2)ccn1 | enzyme activity, inhibitor | 10 µM | inhibition | 9% |
| COc1cc2c(Nc3ccc(Br)cc3F)ncnc2cc1OCC1CCN(C)CC1 | cell-free assay | 0.5 µM | remaining signal | 81.6% |
